Measured values from ChEMBL document CHEMBL4513216, “Probing the Open Global Health Chemical Diversity Library for Multistage-Active Starting Points for Next-Generation Antimalarials” (ACS Infect Dis, 2020).

Assay: Toxicity liver stage against HepG2, at 10uM
Assay type: cell-based
Design: test concentration 10 uM, cell line HepG2-A16-CD81EGFP
Conditions: human, HepG2-A16-CD81EGFP cells; read-out: INHIBITION
Procedure, shortened: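 Uninfected HepG2-A16-CD81EGFP cells, 3 × 10^3 per well, 1536-well, plated on prespotted compound at 10 μM final, parasite-free screening media added to match infected plates; puromycin 10 μM positive, DMSO 0.5% negative; run in parallel with 48 h PbLuc assay at 37 °C, 5% CO2; viability by CellTiter-Glo luminescence, normalized to controls.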

Cc1ccc(CN2CC[C@H]3OCC[C@@H](c4nc(C)no4)[C@H]3C2)cc1
cytotoxicity at 10 µM: -6.95%

COc1ccc(N2CCN(C(=O)COc3nccc(C)n3)CC2)cc1
cytotoxicity at 10 µM: -6.16%

COc1cccc(CN(C)C(C)c2nccs2)c1OCCn1ccnc1 (stereo not given)
cytotoxicity at 10 µM: -0.21%

CC(C)C(O)CCNC(=O)Nc1cc(F)ccc1-n1cccn1 (stereo not given)
cytotoxicity at 10 µM: -3.86%

CCN(CC)CC1CCN(Cc2ccn(C)c(=O)c2)CC1
cytotoxicity at 10 µM: -14.7%

CC(C)C(C#N)N1CCN(Cc2nccn2CC(F)(F)F)CC1 (stereo not given)
cytotoxicity at 10 µM: 0.172%

CN(C)c1nc2n(c(=O)n1)CCN2C(=O)Nc1ccccc1
cytotoxicity at 10 µM: 4.73%

O=C(Nc1ccccc1)C1CCCN(C(=O)Cn2cncn2)C1 (stereo not given)
cytotoxicity at 10 µM: 16.3%

COc1ccc(OC)c(C(=O)N2CCCCC2Cn2cccn2)c1 (stereo not given)
cytotoxicity at 10 µM: -0.677%

C[C@@H]1CN(c2ccc(Cl)cn2)CC[C@@]1(O)C1CCOCC1
cytotoxicity at 10 µM: -2.54%

COCCN(Cc1nc2c(cnn2C)c(=O)[nH]1)Cc1ccco1
cytotoxicity at 10 µM: -5.04%

Cc1cnn(CC2CCCCN2CCCS(=O)(=O)N(C)C)c1 (stereo not given)
cytotoxicity at 10 µM: -5.1%

Cc1cnn(CC2CCCCN2C(=O)Cc2cccc(F)c2)c1 (stereo not given)
cytotoxicity at 10 µM: -10.7%

O=C(CNC(=O)Nc1c(F)cc(F)cc1-c1ccccc1)NC1CC1
cytotoxicity at 10 µM: -13.5%

Cc1nc2c(C)cccc2cc1C(=O)N1CCC2(CC1)NCCNC2=O
cytotoxicity at 10 µM: -0.0638%

CCCS(=O)(=O)NCCc1ncc(CC)s1
cytotoxicity at 10 µM: -1.56%

CC(C)n1cnnc1CN(C)Cc1ccc(CO)o1
cytotoxicity at 10 µM: 3.68%

O=S(=O)(c1ccccc1)N1C[C@@H]2CCN[C@@H]2C1
cytotoxicity at 10 µM: 2.58%

CN1CC2(CCN(c3nc(N)nc4c3CCNC4)CC2)OC1=O
cytotoxicity at 10 µM: -5.66%

CCCNC(=O)C(C)Nc1cccc(Oc2ccc(C#N)cn2)c1 (stereo not given)
cytotoxicity at 10 µM: -7.99%

NC(=O)C1CCN(C(=O)Cn2ccc3cc(Br)ccc32)CC1
cytotoxicity at 10 µM: 11.1%

Cc1nc(N(C)C)ncc1C(=O)NCCCn1nccc1C1CC1
cytotoxicity at 10 µM: 9.53%

CCc1nc(N2CCCN(c3ncccn3)CC2)c2cnn(C)c2n1
cytotoxicity at 10 µM: 2.22%

Cc1nc[nH]c1CN1CCCC(CNC(=O)c2ccncn2)C1 (stereo not given)
cytotoxicity at 10 µM: -0.334%

Cc1cnc(CCNC(Cc2ccncc2)C(F)(F)F)s1 (stereo not given)
cytotoxicity at 10 µM: 24.4%

CN(C)C(=O)CO[C@H]1CN(Cc2ccsc2)[C@@H]2COC[C@H]12
cytotoxicity at 10 µM: 8.44%

Cc1ccc(C2(CN3CCN(c4ncccn4)CC3)CCNCC2)nc1
cytotoxicity at 10 µM: -10.1%

Cc1ncccc1OC1(C(=O)NCCC2CCCN2C)CCNCC1 (stereo not given)
cytotoxicity at 10 µM: 2.18%

COc1cccc(CC(=O)N2CCCC2c2nc(C)c(C)c(O)n2)c1 (stereo not given)
cytotoxicity at 10 µM: -36.9%

O=C(Cn1ccc2ccc(F)cc21)NC[C@@H]1CCCN2CCCC[C@H]12
cytotoxicity at 10 µM: 14%

Cc1cc(C)n(CC2CCCN2C(=O)c2cc[nH]n2)n1 (stereo not given)
cytotoxicity at 10 µM: -3.8%

Cc1cccc(C)c1OCCCN1CCC(n2cncn2)CC1
cytotoxicity at 10 µM: -24.3%

Cn1cc(CN(C(=O)c2ccc3ncsc3c2)C2CC2)cn1
cytotoxicity at 10 µM: 3.11%

CN(Cc1ccc(F)cc1)CC1(O)CCN(C(=O)c2cccs2)C1 (stereo not given)
cytotoxicity at 10 µM: -12.6%

CNC(=O)CN1CCO[C@H]2CN(CC3CCOC3)C[C@H]21 (stereo not given in full)
cytotoxicity at 10 µM: 7.64%

Cc1oc(-c2cc(F)cc(F)c2)nc1CN1C[C@@H](C)NC[C@@H]1C
cytotoxicity at 10 µM: -1.66%

CCc1sc(C(=O)Nc2cnn(CCN(C)C)c2)cc1C
cytotoxicity at 10 µM: 7.9%

O=C(NC[C@H]1OC[C@@H](NC2CCOCC2)[C@@H]1O)C1CCCC1
cytotoxicity at 10 µM: -1%

CN1CCCC(c2cccc(CCC(=O)NCc3ccccn3)n2)C1 (stereo not given)
cytotoxicity at 10 µM: -14%

CCOC(=O)N[C@H]1C[C@@H](C(=O)NCc2cccc(Cl)c2)N(C)C1
cytotoxicity at 10 µM: -3.89%

O=C(NCC1CCCN(C(=O)NCCc2ccccc2)C1)c1ccco1 (stereo not given)
cytotoxicity at 10 µM: -4.66%

COc1ccc(CN2CCC3(CC2)CCN(CC(=O)N(C)C)C3=O)cc1
cytotoxicity at 10 µM: -0.449%

O=C1CC2(CCN(C(=O)c3ccccn3)CC2)Oc2c(Br)cc(Br)cc21
cytotoxicity at 10 µM: 11.5%

COc1ccnc(N2CCCN(Cc3ncc(C(C)C)o3)CC2)n1
cytotoxicity at 10 µM: 1.74%

Cc1cnn(-c2cccc(N3CCCCC3)n2)c1
cytotoxicity at 10 µM: 0.247%
